Measured values from publication PMC6488424 (European journal of medicinal chemistry, 2019).

Columns and labels:
[1] = test system: CXCR4-positive MDA-MB-231 human breast cancer cells; assay: Matrigel invasion assay induced by CXCR4/CXCL12-mediated interaction; format: cell-based; details: MDA-MB-231, 22 h, read-out: Inhibition of cell invasion
How it was run: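 MDA-MB-231 cells were pre-mixed with test compound (100 nM) and seeded in the upper well of a Matrigel-coated chamber in serum-free medium. The lower well held CXCL12α (200 ng/mL) as chemoattractant. After 22 h in a humidified incubator, non-invading cells were swabbed off, and invading cells on the filter underside were methanol-fixed and H&E-stained. Percent invasion came from counts of stained cells.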

MCF-10A = assay: Cytotoxicity, cell viability; format: cell-based, human; details: concentrations as high as 100 μM, 24 h treatment
How it was run: (§1)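 Cells were seeded at 3000 cells/well and held 24 h at 37 °C in a CO2 incubator. They were then exposed to the test compound for 24 h at 37 °C. MTT-type tetrazolium reagent (CellTiter 96AQ) was added for a further 2 h, and absorbance was read at 490 nm.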

MDA-MB-231 = assay: Cytotoxicity, cell viability; format: cell-based, human; details: concentrations as high as 100 μM, 24 h treatment
How it was run: as §1

[2] = Carrageenan-induced paw inflammation suppression test; format: in vivo; details: mouse paw after treatment with IIIm
SKBR3 = assay: Cytotoxicity, cell viability; format: cell-based, human; details: concentrations as high as 100 μM, 24 h treatment
How it was run: as §1

CXCR4 = CXCR4 (Homo sapiens, UniProt P61073); format: binding; details: fold loss of affinity vs RB-108
Sequence of CXCR4 (P61073 whole entry): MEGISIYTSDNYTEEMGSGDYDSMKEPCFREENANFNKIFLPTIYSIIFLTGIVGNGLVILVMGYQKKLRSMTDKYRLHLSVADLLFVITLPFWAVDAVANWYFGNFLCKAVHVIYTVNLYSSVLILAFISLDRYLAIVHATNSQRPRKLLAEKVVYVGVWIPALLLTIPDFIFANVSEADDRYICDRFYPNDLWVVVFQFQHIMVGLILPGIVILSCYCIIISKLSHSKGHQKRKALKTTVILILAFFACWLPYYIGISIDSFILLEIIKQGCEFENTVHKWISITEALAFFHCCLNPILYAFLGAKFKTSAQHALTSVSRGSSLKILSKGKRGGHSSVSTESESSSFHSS

Compound: c1cc(CN2CCCNCCNCCCNCC2)ccc1CN1CCCNCCNCCCNCC1 [AMD3100]
- inhibition at 0.1 µM [1]: 55%

Compound: O=C(NCc1ccc(CNS(=O)(=O)c2ccc3c(c2)CCO3)cc1)c1ccc(F)cc1 [IIIm, 4-Fluoro-N-(4-(((2,3-dihydrobenzofuran)-5-sulfonamido)methyl)benzyl)benzamide]
- Inhibition of proliferation (cytotoxicity) (MCF-10A): did not inhibit the proliferation
- Inhibition of proliferation (cytotoxicity) (MDA-MB-231): did not inhibit the proliferation
- Number of inflammatory cells accumulated in the paw tissue (histological analysis, H&E) [2]: markedly decreased
- Inhibition of proliferation (cytotoxicity) (SKBR3): did not inhibit the proliferation

Compound: Cc1ccc(S(=O)(=O)NCc2ccc(CNC(=O)c3ccc(F)cn3)cc2)cc1 [Ia, 5-Fluoro-N-(4-(((4-methylphenyl)sulfonamido)methyl)benzyl)picolinamide]
- EC reduced compared with RB-108 (CXCR4): more than 1000 fold

Compound: Cc1ccc(S(=O)(=O)NCc2ccc(CNC(=O)c3ccc(F)nc3)cc2)cc1 [Ib, 6-Fluoro-N-(4-(((4-methylphenyl)sulfonamido)methyl)benzyl)nicotinamide]
- EC reduced compared with RB-108 (CXCR4): more than 1000 fold
